According to ChEMBL document CHEMBL5029154, “Design, Synthesis, and Biological Evaluation of Organic Nitrite (NO2-) Donors as Potential Anticerebral Ischemia Agents” (J Med Chem, 2021):
Activity calls are given as the source filed them. No cut-off for these calls is given here.

Experiments:
Rattus norvegicus [1] = assay: Neuroprotective activity against middle cerebral artery occlusion-induced ischemia-reperfusion injury Sprague-Dawley rat model assessed as decrease in cerebral infarct volume at 95 to 9500 microg/kg, iv pretreated for 2 hrs followed by reperfusion measured after 24 hrs; format: functional, organism-based; details: dose 95-9500 µg/kg
How it was run: (§1)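 Male SD rats (N = 8/group) were dosed iv at 95, 950 or 9500 μg/kg 2 h before 2 h MCAO (nylon suture, chloral hydrate anesthesia), then reperfused. Where used, PTIO 1 mg/kg iv was given 30 min before compound. At 24 h, blinded assessment covered Longa deficit score, TTC-stained 2 mm sections (infarct area/whole area), and edema by wet/dry weight.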

[2] = Stability of the compound in rat plasma assessed as half life at 200 uM measured after 24 hrs by HPLC analysis; format: ADME, cell-free
[3] = Neuroprotective activity against in OGD/R-induced rat cortical neuron apoptosis assessed as necrotic cells pretreated at 1.8 uM for 24 hrs followed by subjected to OGD for 2 hrs measured after 24 hrs under normoxic condition by PI/FITC-H staining based flow cytometry (reference value: 3.68%); format: functional, Cortical neurone
Rattus norvegicus [4] = assay: Neuroprotective activity against middle cerebral artery occlusion-induced ischemia-reperfusion injury Sprague-Dawley rat model assessed as decrease in cerebral edema degree at 95 to 9500 microg/kg, iv pretreated for 2 hrs followed by reperfusion measured after 24 hrs; format: functional, organism-based; details: dose 95-9500 µg/kg; how it was run: as §1
HUVEC = assay: Angiogenesis activity in HUVEC cells assessed as increase in tube formation at 1.8 uM measured after 8 hrs by inverted microscopy; format: functional, cell-based; details: Homo sapiens
How it was run: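 Early-passage HUVECs (passages 2–6), grown in DMEM with 10% FBS, glutamine, pyruvate and antibiotics, were seeded at 8 × 10⁴ cells/well on Matrigel. They were exposed to vehicle or compound for 8 h at 37 °C, 5% CO₂. Tubes were counted under an inverted microscope.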

[5] = Neuroprotective activity against in OGD/R-induced rat primary cortical neuron apoptosis assessed as viable cells pretreated at 1.8 uM for 24 hrs followed by subjected to OGD for 2 hrs measured after 24 hrs under normoxic condition by PI/FITC-H staining based flow cytometry (reference value: 31.55%); format: functional; details: Cortical neurone, read-out: Activity
How it was run: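 Cortical neurons were isolated from SD rat cortex by enzymatic digestion, plated on poly-lysine in 10% FBS DMEM, and pretreated 24 h at 1.8 μM in basal medium with 2% B27. OGD was run in glucose/FBS-free DMEM under 1% O₂, followed by 24 h reoxygenation in 10% FBS DMEM. Viability was read by MTT; apoptosis was also assessed. Three independent experiments.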

Rattus norvegicus [6] = assay: Neuroprotective activity against middle cerebral artery occlusion-induced ischemia-reperfusion injury Sprague-Dawley rat model assessed as decrease in cerebral edema degree at 95 to 9500 microg/kg, iv treated immediately reperfusion in presence of PTIO measured after 24 hrs; format: functional, organism-based; details: dose 95-9500 µg/kg
How it was run: (§2)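 Male SD rats (12 weeks, 200–220 g; N = 8/group) underwent MCAO under […] (350 mg/kg) using a nylon intraluminal suture for 2 h, then reperfusion. Compound (95, 950 or 9500 μg/kg) was given iv immediately after reperfusion; where used, PTIO 1 mg/kg iv was given 30 min before. At 24 h, blinded scoring covered Longa neurological deficit, TTC infarct area/whole area, and edema from wet/dry brain weight (105 °C, 24 h).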

[7] = Neuroprotective activity against in OGD/R-induced rat cortical neuron apoptosis assessed as late apoptotic cells pretreated at 1.8 uM for 24 hrs followed by subjected to OGD for 2 hrs measured after 24 hrs under normoxic condition by PI/FITC-H staining based flow cytometry (reference value: 6.31%); format: functional, Cortical neurone
[8] = GSH reactivity assessed as reaction rate measured at 32 equiv of GSH upto 24 hrs by HPLC analysis; format: ADME
[9] = GSH reactivity assessed as reaction rate measured at 1 equiv of GSH upto 24 hrs by HPLC analysis; format: ADME
Rattus norvegicus [10] = assay: Neuroprotective activity against middle cerebral artery occlusion-induced ischemia-reperfusion injury Sprague-Dawley rat model assessed as decrease in neurologic deficit scores at 95 to 9500 microg/kg, iv treated immediately reperfusion in presence of PTIO measured after 24 hrs; format: functional, organism-based; details: dose 95-9500 µg/kg; how it was run: as §2

half-life at 200 µM [2]: 5.3 h | Activity [8]: 0.056 h⁻¹ | Activity [9]: 0.0214 h⁻¹
SMILES: O=C(/C(=C/c1ccccc1)C[N+](=O)[O-])c1ccccc1
Activity (Rattus norvegicus [1]): Active | Activity [3]: 1.28% | Activity (Rattus norvegicus [4]): Active | Activity (HUVEC): Active | viability at 1.8 µM [5]: 69.8% | Activity (Rattus norvegicus [6]): inactive | Activity [7]: 1.72% | Activity (Rattus norvegicus [10]): inactive
